Experimental data collected from several papers.
Compare with care: the assays were run in different laboratories.

The EC50 of `CNc1ncc2c(/C=C/C(=O)N3CCC(OC)CC3)nn(CC3CCCC3)c2n1` is reported as 6.72 µM (OE33; cell growth or viability, resazurin; 5 days).
`CC(C)(C)c1cnc(CSc2cnc(NC(=O)C3CCN(CCCCCCCCSc4cccc5c4CN(C4CCC(=O)NC4=O)C5=O)CC3)s2)o1` (stereo not shown) has a viability of 97.4% (HH; cell growth or viability, CCK-8; 1 nM).
The cell death of `CC(=O)Nc1ccc(Oc2nnc(-c3ccc(Cl)cc3)c3ccccc23)cc1` is reported as 93.5% (HepG2; cell growth or viability, MTT; 5 µM).
`CNc1ncc2c(/C=C/C(=O)N3CCC(OC)CC3)nn(CC(C)(C)C)c2n1` gave an EC50 of > 30 µM (OE33; cell growth or viability, resazurin; 5 days).
With `CC(C)(C)c1cnc(CSc2cnc(NC(=O)C3CCN(C(=O)CCCSc4cccc5c4C(=O)N(C4CCC(=O)NC4=O)C5=O)CC3)s2)o1` (stereo not shown) the viability was 86.7% (HH; cell growth or viability, CCK-8; 0.25 µM).
For `CNc1ncc2c(/C=C/C(=O)N3CCC(OC)CC3)nn(CC3CCCO3)c2n1` (stereo not shown), the EC50 was > 30 µM (OE33; cell growth or viability, resazurin; 5 days).
`C=CC(=O)NC1CCN(c2ncc3ncnc(Nc4ccc(Oc5ccc6c(c5)ncn6C)c(C)c4)c3n2)CC1` has an EC50 of 0.0333 µM (PANC-03-27; cell growth or viability).
`CNc1ncc2c(/C=C/C(=O)N3CCC(OC)CC3)nn(CC3CCCCC3)c2n1` gave an EC50 of 6.51 µM (OE33; cell growth or viability, resazurin; 5 days).
`O=C(Nc1ccc(Oc2nnc(-c3ccc(Cl)cc3)c3ccccc23)cc1)c1cccc([N+](=O)[O-])c1` gave a cell death of 32.3% (HepG2; cell growth or viability, MTT; 0.625 µM).
For `CNc1ncc2c(/C=C/C(=O)N3CCC(COC)CC3)nn(Cc3cccc(C)c3)c2n1`, the EC50 was > 30 µM (OE33; cell growth or viability, resazurin; 5 days).
For `CC(C)OC(=O)C(n1cccn1)n1cccn1`, the IC50 was > 50 µM (A-431; cell growth or viability, MTT; 72 h).
`CC(=NNC(=S)Nc1ccccc1)c1ccc(Nc2nnc(-c3ccc(Cl)cc3)c3ccccc23)cc1` has a cell death of 95.7% (HepG2; cell growth or viability, MTT; 10 µM).
The viability of `CC(C)(C)c1cnc(CSc2cnc(NC(=O)C3CCN(CCCCCSc4cccc5c4CN(C4CCC(=O)NC4=O)C5=O)CC3)s2)o1` (stereo not shown) is reported as 0% (HH; cell growth or viability, CCK-8; 0.2 µM).
`CC(=NNC(=O)c1cccnc1)c1ccc(Nc2nnc(-c3ccc(Cl)cc3)c3ccccc23)cc1` has a cell death of 6.41% (HepG2; cell growth or viability, MTT; 0.312 µM).
For `CNc1ncc2c(/C=C/C(=O)N3CCC(OC)CC3)nn(Cc3ccccc3)c2n1`, the EC50 was 7.49 µM (OE33; cell growth or viability, resazurin; 5 days).
For `O=C(Nc1ccc(Oc2nnc(-c3ccc(Cl)cc3)c3ccccc23)cc1)c1ccccc1`, the cell death was 3.97% (HepG2; cell growth or viability, MTT; 78 nM).
For `O=C(Nc1ccc([N+](=O)[O-])cc1)Nc1ccc(C(F)(F)F)cc1`, the IC50 was 0.17 µM (LAD2; degranulation).
With `CC(C)(C)c1cnc(CSc2cnc(NC(=O)C3CCN(C(=O)COCCOCCSc4cccc5c4C(=O)N(C4CCC(=O)NC4=O)C5=O)CC3)s2)o1` (stereo not shown) the viability was 13.5% (HH; cell growth or viability, CCK-8; 0.5 µM).
The viability of `CCOC(=O)c1nn(-c2cccc(Cl)c2)/c(=N/N=C(\C)c2ccc(NC(=O)c3ccccc3)cc2)s1` is reported as 3.18% (HepG2; cell growth or viability, MTT; 0.625 µM).
The IC50 of `O=C(Nc1cccc([N+](=O)[O-])c1)Nc1cccc(C(F)(F)F)c1` is reported as 0.28 µM (LAD2; degranulation).
For `S=C(Nc1ccccc1)Nc1ccc(Oc2nnc(-c3ccc(Cl)cc3)c3ccccc23)cc1`, the viability was 5.31% (HepG2; cell growth or viability, MTT; 5 µM, 24 h).
`CC(=O)c1nn(-c2ccc(C)cc2)/c(=N/N=C(\C)c2ccc(NC(=O)c3ccccc3)cc2)s1` gave a viability of 5.9% (HepG2; cell growth or viability, MTT; 1.25 µM).
